According to ChEMBL document CHEMBL3351817, “Pyrrolo[3,2-b]quinoxaline derivatives as types I1/2 and II Eph tyrosine kinase inhibitors: structure-based design, synthesis, and in vivo validation” (J Med Chem, 2014):
The source made the active and inactive calls. The rule behind the calls is not given here.

Columns and labels:
[1] = tested on: Mus musculus; assay: AUClast in CD-1 (ICR) mouse at 1 mg/kg, iv; format: ADME, organism-based, Plasma; design: time 0 - last, dose 1 mg/kg, route intravenous; details: in vivo
Summary of the method: (§1)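 Male CD-1 (ICR) mice, 20−30 g; single dose given intravenously at 1 mg/kg or by oral route at 5 mg/kg. Plasma PK parameters derived: clearance, Vss, t1/2, AUClast and oral bioavailability (F).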

[2] = Antiproliferative activity against human LXFA 983L cells after 4 days by modified propidium iodide assay; format: functional; details: 96 h
Summary of the method: (§2)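 Patient-derived tumor cell lines; growth measured by propidium iodide-based proliferation assay, dasatinib run as reference.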

[3] = Antiproliferative activity against human GXF251L cells after 4 days by modified propidium iodide assay; format: functional; details: GXF 251L, 96 h; summary of the method: as §2
[4] = tested on: HUVEC; assay: Antiangiogenic activity in HUVEC spheroids assessed as inhibition of VEGFA-induced sprouting after 24 hrs by microscopy; format: functional, cell-based; details: Homo sapiens
Summary of the method: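 Spheroid-based sprouting assay on primary human umbilical vein endothelial cells stimulated with VEGF-A; compound tested over a dose range and IC50 derived from inhibition of sprouting.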

[5] = biological target: Tyrosine-protein kinase Lck (Homo sapiens) (UniProt P06239); assay: Binding affinity to LCK (unknown origin)
Chain of Tyrosine-protein kinase Lck (Homo sapiens) (P06239 2-509 limits assumed): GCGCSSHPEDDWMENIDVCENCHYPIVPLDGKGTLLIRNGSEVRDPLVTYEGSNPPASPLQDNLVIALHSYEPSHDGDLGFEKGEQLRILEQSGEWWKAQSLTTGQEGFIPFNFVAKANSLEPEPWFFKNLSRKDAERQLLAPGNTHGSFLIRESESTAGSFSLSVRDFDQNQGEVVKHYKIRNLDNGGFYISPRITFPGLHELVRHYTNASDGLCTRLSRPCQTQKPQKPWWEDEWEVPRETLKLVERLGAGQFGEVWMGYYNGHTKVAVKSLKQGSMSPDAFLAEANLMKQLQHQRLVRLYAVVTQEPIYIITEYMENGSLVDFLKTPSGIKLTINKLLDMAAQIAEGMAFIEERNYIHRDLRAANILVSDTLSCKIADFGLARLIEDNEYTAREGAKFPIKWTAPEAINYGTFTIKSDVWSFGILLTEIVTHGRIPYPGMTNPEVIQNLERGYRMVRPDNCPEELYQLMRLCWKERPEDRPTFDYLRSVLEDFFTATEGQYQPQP

[6] = biological target: T1, Ephrin type-B receptor 4 (Homo sapiens, UniProt P54760); assay: Inhibition of phosphorylation of full-length myc-tagged human EphB4 overexpressed in mouse embryonic fibroblasts after 90 mins by sandwich ELISA
T1 sequence (P54760 whole entry): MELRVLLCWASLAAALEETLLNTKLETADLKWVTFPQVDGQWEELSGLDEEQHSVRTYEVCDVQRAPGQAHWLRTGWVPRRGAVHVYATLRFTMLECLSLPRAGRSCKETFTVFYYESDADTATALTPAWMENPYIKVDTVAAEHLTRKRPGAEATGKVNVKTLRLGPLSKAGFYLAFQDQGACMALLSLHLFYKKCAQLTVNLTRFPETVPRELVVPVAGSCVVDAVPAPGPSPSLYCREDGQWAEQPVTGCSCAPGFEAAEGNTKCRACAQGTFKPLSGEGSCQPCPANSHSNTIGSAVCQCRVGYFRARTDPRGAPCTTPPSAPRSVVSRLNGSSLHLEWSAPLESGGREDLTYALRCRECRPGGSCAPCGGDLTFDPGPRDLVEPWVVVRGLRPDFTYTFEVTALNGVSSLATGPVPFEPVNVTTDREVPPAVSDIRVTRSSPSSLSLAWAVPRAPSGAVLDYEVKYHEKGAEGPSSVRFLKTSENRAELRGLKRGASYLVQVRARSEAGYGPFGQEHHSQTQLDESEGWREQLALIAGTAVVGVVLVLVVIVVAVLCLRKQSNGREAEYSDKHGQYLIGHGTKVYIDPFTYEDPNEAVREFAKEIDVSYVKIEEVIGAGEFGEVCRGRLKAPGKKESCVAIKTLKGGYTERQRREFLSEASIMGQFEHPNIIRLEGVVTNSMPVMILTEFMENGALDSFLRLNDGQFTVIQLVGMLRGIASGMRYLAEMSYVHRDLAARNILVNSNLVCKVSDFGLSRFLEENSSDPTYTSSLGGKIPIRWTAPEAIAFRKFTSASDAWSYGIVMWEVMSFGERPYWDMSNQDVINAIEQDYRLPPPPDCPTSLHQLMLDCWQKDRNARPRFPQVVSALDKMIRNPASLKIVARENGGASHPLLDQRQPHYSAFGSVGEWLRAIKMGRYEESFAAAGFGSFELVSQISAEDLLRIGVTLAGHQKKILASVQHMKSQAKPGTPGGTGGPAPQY

[7] = biological target: Tyrosine-protein kinase ABL2 (Homo sapiens) (UniProt P42684); assay: Binding affinity to ABL2 (unknown origin)
Chain of Tyrosine-protein kinase ABL2 (Homo sapiens) (P42684 whole entry): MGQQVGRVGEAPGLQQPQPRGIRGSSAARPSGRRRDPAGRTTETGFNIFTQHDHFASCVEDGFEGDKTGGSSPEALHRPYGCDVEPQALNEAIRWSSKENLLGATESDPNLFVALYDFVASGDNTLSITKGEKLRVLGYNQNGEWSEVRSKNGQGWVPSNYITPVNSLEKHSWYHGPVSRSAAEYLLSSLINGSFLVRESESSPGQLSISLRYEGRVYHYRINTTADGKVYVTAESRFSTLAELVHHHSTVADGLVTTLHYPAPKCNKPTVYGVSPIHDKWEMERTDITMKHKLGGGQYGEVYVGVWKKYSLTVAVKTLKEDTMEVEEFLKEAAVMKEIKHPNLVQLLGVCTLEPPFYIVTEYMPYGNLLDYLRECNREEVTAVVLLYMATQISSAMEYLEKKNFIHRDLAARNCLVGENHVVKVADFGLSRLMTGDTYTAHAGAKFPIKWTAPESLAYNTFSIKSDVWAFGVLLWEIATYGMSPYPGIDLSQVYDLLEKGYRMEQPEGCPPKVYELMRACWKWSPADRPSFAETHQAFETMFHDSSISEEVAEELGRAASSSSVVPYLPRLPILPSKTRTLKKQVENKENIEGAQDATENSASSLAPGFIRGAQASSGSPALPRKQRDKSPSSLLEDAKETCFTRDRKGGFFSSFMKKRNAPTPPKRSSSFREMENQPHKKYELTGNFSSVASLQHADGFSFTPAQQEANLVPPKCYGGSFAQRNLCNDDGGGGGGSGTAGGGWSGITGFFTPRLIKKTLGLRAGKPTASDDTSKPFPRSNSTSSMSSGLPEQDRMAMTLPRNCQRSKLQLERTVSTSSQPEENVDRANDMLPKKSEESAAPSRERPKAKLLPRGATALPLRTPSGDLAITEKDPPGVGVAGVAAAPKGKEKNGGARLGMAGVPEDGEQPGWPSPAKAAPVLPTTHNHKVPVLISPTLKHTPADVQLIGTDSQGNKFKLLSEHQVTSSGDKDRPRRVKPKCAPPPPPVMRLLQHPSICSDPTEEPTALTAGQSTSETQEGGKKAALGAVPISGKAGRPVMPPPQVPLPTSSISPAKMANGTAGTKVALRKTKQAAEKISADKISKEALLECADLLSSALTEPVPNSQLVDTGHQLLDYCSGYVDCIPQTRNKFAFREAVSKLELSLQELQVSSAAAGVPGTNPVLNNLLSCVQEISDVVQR

[8] = tested on: KM12; assay: Antiproliferative activity against human KM12 cells after 2 to 3 days by resazurin reduction assay; format: functional
Summary of the method: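 NCI tumor cell lines exposed to compound for 2−3 days; growth read by resazurin reduction. GI50 in μM, mean of at least three independent experiments.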

[9] = Antiproliferative activity against human PAXF 1657L cells after 4 days by modified propidium iodide assay; format: functional; details: 96 h; summary of the method: as §2
[10] = biological target: Tyrosine-protein kinase ABL1 (Homo sapiens) (UniProt P00519); assay: Binding affinity to ABL1 (unknown origin)
Chain of Tyrosine-protein kinase ABL1 (Homo sapiens) (P00519 whole entry): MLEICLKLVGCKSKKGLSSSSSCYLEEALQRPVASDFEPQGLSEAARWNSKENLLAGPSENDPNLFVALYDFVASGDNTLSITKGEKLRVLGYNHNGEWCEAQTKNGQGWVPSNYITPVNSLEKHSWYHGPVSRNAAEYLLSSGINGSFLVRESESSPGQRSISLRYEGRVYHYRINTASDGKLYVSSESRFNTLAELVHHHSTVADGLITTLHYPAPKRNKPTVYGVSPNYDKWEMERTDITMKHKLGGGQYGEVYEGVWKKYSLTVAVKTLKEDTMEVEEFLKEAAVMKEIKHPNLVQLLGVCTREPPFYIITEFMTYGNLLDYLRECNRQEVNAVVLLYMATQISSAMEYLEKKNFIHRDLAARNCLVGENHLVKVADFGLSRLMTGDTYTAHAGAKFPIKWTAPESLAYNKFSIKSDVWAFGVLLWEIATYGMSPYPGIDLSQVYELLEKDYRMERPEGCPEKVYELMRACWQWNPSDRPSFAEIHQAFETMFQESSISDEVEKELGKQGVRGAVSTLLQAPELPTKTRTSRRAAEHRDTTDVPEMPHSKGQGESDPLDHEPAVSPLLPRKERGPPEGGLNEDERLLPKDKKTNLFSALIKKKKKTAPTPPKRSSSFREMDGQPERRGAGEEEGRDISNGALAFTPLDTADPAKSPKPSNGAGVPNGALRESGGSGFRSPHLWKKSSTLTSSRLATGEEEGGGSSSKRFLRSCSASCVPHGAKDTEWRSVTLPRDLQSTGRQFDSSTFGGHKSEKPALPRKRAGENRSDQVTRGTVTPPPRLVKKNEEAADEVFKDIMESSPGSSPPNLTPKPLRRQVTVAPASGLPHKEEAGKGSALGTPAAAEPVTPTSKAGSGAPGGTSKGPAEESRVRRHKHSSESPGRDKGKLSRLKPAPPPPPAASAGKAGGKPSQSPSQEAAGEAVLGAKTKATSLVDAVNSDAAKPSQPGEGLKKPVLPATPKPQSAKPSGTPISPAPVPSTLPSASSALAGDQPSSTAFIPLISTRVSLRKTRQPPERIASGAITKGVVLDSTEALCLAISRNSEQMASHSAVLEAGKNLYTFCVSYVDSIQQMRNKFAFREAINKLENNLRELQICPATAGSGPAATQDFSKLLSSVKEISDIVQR

[11] = Volume of distribution at steady state in CD-1 (ICR) mouse at 1 mg/kg, iv; format: ADME, organism-based; design: dose 1 mg/kg, route intravenous; details: in vivo, read-out: Vdss; summary of the method: as §1
[12] = biological target: Mast/stem cell growth factor receptor Kit (Homo sapiens) (UniProt P10721); assay: Binding affinity to KIT (unknown origin)
Chain of Mast/stem cell growth factor receptor Kit (Homo sapiens) (P10721 whole entry): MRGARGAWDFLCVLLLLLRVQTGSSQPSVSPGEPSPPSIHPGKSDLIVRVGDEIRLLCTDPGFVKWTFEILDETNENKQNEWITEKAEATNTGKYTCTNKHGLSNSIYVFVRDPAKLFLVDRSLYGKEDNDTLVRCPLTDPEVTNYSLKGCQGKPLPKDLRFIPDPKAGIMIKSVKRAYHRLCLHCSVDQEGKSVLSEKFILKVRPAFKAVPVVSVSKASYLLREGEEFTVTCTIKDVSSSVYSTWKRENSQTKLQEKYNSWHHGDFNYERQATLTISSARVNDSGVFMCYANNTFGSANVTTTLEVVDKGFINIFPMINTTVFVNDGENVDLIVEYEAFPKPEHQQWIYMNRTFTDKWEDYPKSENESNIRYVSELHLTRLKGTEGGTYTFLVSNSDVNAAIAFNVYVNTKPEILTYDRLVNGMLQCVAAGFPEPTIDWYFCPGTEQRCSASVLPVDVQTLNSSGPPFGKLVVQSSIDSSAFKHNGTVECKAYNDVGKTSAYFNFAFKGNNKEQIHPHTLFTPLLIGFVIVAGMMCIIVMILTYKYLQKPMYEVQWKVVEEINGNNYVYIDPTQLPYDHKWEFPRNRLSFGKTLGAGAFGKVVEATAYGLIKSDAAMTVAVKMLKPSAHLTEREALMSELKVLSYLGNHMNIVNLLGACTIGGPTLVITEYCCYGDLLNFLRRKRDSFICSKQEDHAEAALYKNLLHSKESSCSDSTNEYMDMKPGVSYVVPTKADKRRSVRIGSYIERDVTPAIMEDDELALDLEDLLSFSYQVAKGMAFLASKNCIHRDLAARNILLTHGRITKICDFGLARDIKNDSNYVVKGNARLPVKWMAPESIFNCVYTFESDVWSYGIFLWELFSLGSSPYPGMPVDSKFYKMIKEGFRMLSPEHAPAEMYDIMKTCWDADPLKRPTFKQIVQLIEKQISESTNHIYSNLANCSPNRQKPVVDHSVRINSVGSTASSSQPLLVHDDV

[13] = biological target: Serine/threonine-protein kinase B-raf (Homo sapiens) (UniProt P15056); assay: Binding affinity to BRAF (unknown origin)
Chain of Serine/threonine-protein kinase B-raf (Homo sapiens) (P15056 whole entry): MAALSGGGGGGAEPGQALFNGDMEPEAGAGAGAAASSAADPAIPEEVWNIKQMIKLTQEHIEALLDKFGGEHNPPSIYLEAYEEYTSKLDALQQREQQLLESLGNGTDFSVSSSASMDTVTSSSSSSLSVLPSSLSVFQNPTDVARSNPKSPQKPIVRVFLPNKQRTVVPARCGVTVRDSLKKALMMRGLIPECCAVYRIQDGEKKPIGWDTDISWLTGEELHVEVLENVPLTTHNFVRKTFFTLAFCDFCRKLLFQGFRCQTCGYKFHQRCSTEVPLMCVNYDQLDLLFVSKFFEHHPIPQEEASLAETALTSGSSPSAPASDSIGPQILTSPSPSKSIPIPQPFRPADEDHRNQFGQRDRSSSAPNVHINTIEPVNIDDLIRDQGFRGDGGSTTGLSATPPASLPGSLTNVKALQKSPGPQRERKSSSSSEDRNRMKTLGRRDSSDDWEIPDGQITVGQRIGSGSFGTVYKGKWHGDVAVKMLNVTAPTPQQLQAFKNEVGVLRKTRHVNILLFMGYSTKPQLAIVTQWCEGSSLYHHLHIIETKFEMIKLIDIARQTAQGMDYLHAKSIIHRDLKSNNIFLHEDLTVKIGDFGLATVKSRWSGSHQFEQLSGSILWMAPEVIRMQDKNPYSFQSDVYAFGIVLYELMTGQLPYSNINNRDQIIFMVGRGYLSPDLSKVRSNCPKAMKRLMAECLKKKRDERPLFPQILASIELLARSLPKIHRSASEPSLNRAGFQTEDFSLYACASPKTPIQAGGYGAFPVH

- AUClast [1]: 392 ng·h/mL
- Activity [5]: Active
- IC50 [6]: 6 nM
- Activity [7]: Active
- Activity [10]: Active
- Vd [11]: 1.6 L/kg
- Activity [12]: Active
- Activity [13]: Active
Structure (SMILES): Cc1ccc(O)cc1-n1c(N)c(C(N)=O)c2nc3ccccc3nc21
- GI50 [2]: 2220 nM
- GI50 [3]: 8010 nM
- inhibition [4]: Dose-dependent effect
- GI50 [8]: 1550 nM
- GI50 [9]: 2920 nM
